Measured values published in ChEMBL document CHEMBL1764948, “Diversonol and blennolide derivatives from the endophytic fungus Microdiplodia sp.: absolute configuration of diversonol” (2011).
Values after ≈ are worked out from the molar mass of the structure shown. Active and inactive are the calls of the source. The rule behind the calls is not given here.

Assays:
Escherichia coli = assay: Antibacterial activity against Escherichia coli K-12 by microtiter plate assay; type: functional, organism-based
Method in brief: (§1)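 Minimum inhibitory concentration determined in liquid medium in microtiter wells.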

Priestia megaterium = assay: Antibacterial activity against Bacillus megaterium by microtiter plate assay; type: functional, organism-based; method in brief: as §1
Legionella pneumophila = assay: Antibacterial activity against Legionella pneumophila Corby by microtiter plate assay; type: functional
Method in brief: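 Broth microdilution MIC in liquid medium in microtiter wells. Legionella pneumophila Corby grown in YEB medium (10 g ACES, 10 g yeast extract per 1000 mL water, pH 6.9, plus supplements). Value reported as the minimum inhibitory concentration.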

Microbotryum violaceum = assay: Antifungal activity against Microbotryum violaceum assessed as zone of inhibition measured as radius at 50 ug by agar diffusion assay; type: functional; settings: for zone of inhibition at 50 µg/disc: read-out: IZ
Method in brief: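 Samples at 1 mg/mL in acetone; 50 μg applied to a 9 mm sterile filter disk on MPY agar. The plate was then sprayed with a Microbotryum violaceum suspension and incubated at 20 °C. The inhibition zone radius was measured in mm from the disk centre.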

Row | Compound | Activity (Escherichia coli) | Activity (Priestia megaterium) | MIC (Legionella pneumophila) | zone of inhibition at 50 µg/disc (Microbotryum violaceum) | Activity (Microbotryum violaceum) | inhibition zone (IZ) (Microbotryum violaceum)
1 | C[C@H]1Oc2cccc(O)c2C(=O)[C@@H]1O | inactive | inactive | 1000 µg/mL (≈ 5.15 mM) |  |  | 
2 | CC(C)=O [ACETONE] |  |  |  | 0 mm |  | 
3 | C[C@@H]1C[C@@H]([C@H](O)CC2CC(=O)NC(=O)C2)C(=O)[C@@H](C)C1 [CYCLOHEXIMIDE] |  |  |  | 50 mm |  | 
4 | Cc1cc(O)c2c(c1)O[C@@]1(C)[C@@H](O)CC[C@H](O)[C@]1(O)C2=O [DIVERSONOL] | inactive | inactive | 1000 µg/mL (≈ 3.4 mM) | 0 mm |  | 
5 | CC(C)[C@@H](C)/C=C/[C@@H](C)[C@H]1CC[C@H]2C3=CC=C4C[C@@H](O)CC[C@]4(C)[C@H]3CC[C@]12C [ERGOSTEROL] | inactive | inactive | 250 µg/mL (≈ 0.63 mM) |  | inactive | 
6 | NC[C@H]1O[C@H](O[C@H]2[C@H](O)[C@@H](O[C@H]3O[C@H](CO)[C@@H](O)[C@H](N)[C@H]3O)[C@H](N)C[C@@H]2N)[C@H](O)[C@@H](O)[C@@H]1O [KANAMYCIN] |  |  | 12.5 µg/mL (≈ 0.0258 mM) |  |  | 
7 | COC1=CC(=O)[C@@H](O)[C@@]2(O)C(=O)c3c(O)cc(C)cc3O[C@]12C [MICRODIPLODIASOLOL] | inactive | inactive | 1000 µg/mL (≈ 3.12 mM) | 6 mm |  | 
8 | C[C@@]12Oc3cc(CO)cc(O)c3C(=O)[C@@]1(O)[C@@H](O)CC[C@@H]2O [MICRODIPLODIASOL] | inactive | inactive | 125 µg/mL (≈ 0.403 mM) |  |  | 
9 | C[C@]1([C@H]2CCC(=O)O2)CC(=O)c2c(O)cc(O)cc2O1 [MICRODIPLODIASONE] | inactive | inactive | 1000 µg/mL (≈ 3.59 mM) | 0 mm |  | 
10 | CC1(C)S[C@@H]2[C@H](NC(=O)Cc3ccccc3)C(=O)N2[C@H]1C(=O)O [PENICILLIN G] |  |  |  | 0 mm |  | 
11 | CN(C)[C@@H]1C(O)=C(C(N)=O)C(=O)[C@@]2(O)C(O)=C3C(=O)c4c(O)cccc4[C@@](C)(O)[C@H]3C[C@@H]12 [TETRACYCLINE] |  |  |  | 0 mm |  | 
12 | NYSTATIN |  |  |  |  |  | 20 mm
